Source: ChEMBL document CHEMBL1152423, “Development of N-[11C]methylamino 4-hydroxy-2(1H)-quinolone derivatives as PET radioligands for the glycine-binding site of NMDA receptors” (Bioorg Med Chem, 2009)
Values belong to the compound of their own block, whether it stands above or below them. Active and inactive are the calls of the source. No cut-off for these calls is given here.

Tests used:
Glutamate NMDA receptor [1] = test: Displacement of [3H]MDL-105519 from glycine binding site of NMDA receptor in rat cortical membrane by liquid scintillation counting; format: cell membranes
Procedure, shortened: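 Washed rat cortical membranes in 50 mM Tris–HCl (pH 8.0) were incubated 45 min at 4 °C with [3H]MDL-105,519 (2 nM) plus buffer or displacer. Nonspecific binding was defined with excess unlabeled glycine. Samples were filtered on GF/B, washed three times with ice-cold buffer, and counted by liquid scintillation. Ki came from three determinations, each in triplicate.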

[2] = molecular target: T1, Glutamate NMDA receptor (Rattus norvegicus) (UniProt P35439+Q00959+Q00960+Q00961+Q62645+Q8VHN2+Q9R1M7); test: Binding affinity to glycine binding site of NMDA receptor in hippocampus of rat brain by autoradiography; format: tissue-based; conditions: tested as the 11C-labelled form
Procedure, shortened: (§1)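 Rat brain sagittal sections were preincubated 30 min at 25 °C in 50 mM Tris–HCl (pH 7.4), then incubated 30 min at 25 °C with the [11C]radioligand (1.59–2.13 nM). Sections were rinsed twice for 3 min in cold buffer, dipped in cold water, dried, and exposed to imaging plates for 60 min. Nonspecific binding was taken with the corresponding unlabeled ligand; specific binding is given per region.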

[3] = molecular target: T1, Glutamate NMDA receptor (Rattus norvegicus); test: Binding affinity to glycine binding site of NMDA receptor in cerebral cortex of rat brain by autoradiography; format: tissue-based; conditions: tested as the 11C-labelled form; procedure, shortened: as §1
[4] = molecular target: T1, Glutamate NMDA receptor (Rattus norvegicus); test: Binding affinity to glycine binding site of NMDA receptor in thalamus of rat brain by autoradiography; format: tissue-based; conditions: tested as the 11C-labelled form; procedure, shortened: as §1
[5] = molecular target: T1, Glutamate NMDA receptor (Rattus norvegicus); test: Binding affinity to glycine binding site of NMDA receptor in striatum of rat brain by autoradiography; format: tissue-based; conditions: tested as the 11C-labelled form; procedure, shortened: as §1
[6] = molecular target: T1, Glutamate NMDA receptor (Rattus norvegicus); test: Binding affinity to glycine binding site of NMDA receptor in cerebellum of rat brain by autoradiography; format: tissue-based; conditions: tested as the 11C-labelled form; procedure, shortened: as §1
[7] = molecular target: T1, Glutamate NMDA receptor (Rattus norvegicus); test: Binding affinity to glycine binding site of NMDA receptor in hippocampus of rat brain by autoradiography in presence of glycine; format: tissue-based; conditions: tested as the 11C-labelled form
Procedure, shortened: (§2)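 Hippocampal binding on rat brain slices: 30 min at 25 °C in 50 mM Tris–HCl (pH 7.4) with [11C]radioligand (1.59–2.13 nM), with or without a glycine-site drug (agonists at 1 mM). Slices were rinsed, dried and exposed to imaging plates for 60 min. PSL with drug was divided by PSL without drug to give % total binding, averaged over at least triplicate sections from three animals.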

[8] = molecular target: T1, Glutamate NMDA receptor (Rattus norvegicus); test: Binding affinity to glycine binding site of NMDA receptor in hippocampus of rat brain by autoradiography in presence of glycine-site agonist D-serine; format: tissue-based; conditions: tested as the 11C-labelled form; procedure, shortened: as §2
[9] = molecular target: T1, Glutamate NMDA receptor (Rattus norvegicus); test: Binding affinity to glycine binding site of NMDA receptor in hippocampus of rat brain by autoradiography in presence of glycine-site antagonist L-703717; format: tissue-based; conditions: tested as the 11C-labelled form; procedure, shortened: as §2
[10] = molecular target: T1, Glutamate NMDA receptor (Rattus norvegicus); test: Binding affinity to glycine binding site of NMDA receptor in hippocampus of rat brain by autoradiography in presence of glycine-site antagonist methoxy-MDL-104653; format: tissue-based; conditions: tested as the 11C-labelled form; procedure, shortened: as §2
[11] = molecular target: T1, Glutamate NMDA receptor (Rattus norvegicus); test: Binding affinity to glycine binding site of NMDA receptor in hippocampus of rat brain by autoradiography in presence of glycine-site antagonist MDL-105519; format: tissue-based; conditions: tested as the 11C-labelled form; procedure, shortened: as §2
[12] = n-Octanol-sodium phosphate buffer partition coefficient, log D at pH 7.4 after 15 mins by shake-flask method; format: physicochemical
Procedure, shortened: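 Compound (1–2 mg) was shaken 15 min at ambient temperature in n-octanol and 10 mM phosphate buffer (pH 7.4). The mixture was centrifuged at 2500 rpm for 5 min, and both layers were analysed by HPLC (n=3).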

[13] = Plasma protein binding in rat at 0.67 to 0.89 […] after 30 mins by ultrafiltration; format: ADME, cell-free; conditions: read-out: PPB (converted)
Procedure, shortened: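 Rat serum was diluted 10-fold in 66 mM phosphate buffer (pH 7.4) containing [11C]radioligand (0.67–0.89 MBq) and incubated 30 min at 30 °C. It was then ultrafiltered by centrifugation at 2000 rpm for 15 min. Radioactivity in whole plasma and in filtrate was counted to give % bound (mean, n=3).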

Blood [14] = test: Biodistribution in ddY mouse blood assessed per gram of tissue at 7.4 MBq, iv after 1 min by gamma counting; format: ADME, organism-based; conditions: in vivo
Procedure, shortened: (§3)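 ddY mice (35–45 g) received about 7.4 MBq of [11C]radioligand in 0.2 ml into the tail vein and were decapitated at 1 or 30 min. Blood, cerebrum and cerebellum were gamma-counted with decay correction and expressed as % injected dose/g; tissue/blood ratios were derived. n=3 or 5.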

[15] = Biodistribution in ddY mouse cerebrum assessed per gram of tissue at 7.4 MBq, iv after 1 min by gamma counting; format: ADME, organism-based; conditions: in vivo; procedure, shortened: as §3
Cerebellum [16] = test: Biodistribution in ddY mouse cerebellum assessed per gram of tissue at 7.4 MBq, iv after 1 min by gamma counting; format: ADME, organism-based; conditions: in vivo; procedure, shortened: as §3
Blood [17] = test: Biodistribution in ddY mouse blood assessed per gram of tissue at 7.4 MBq, iv after 30 mins by gamma counting; format: ADME, organism-based; conditions: in vivo, 0.5 h; procedure, shortened: as §3
[18] = Biodistribution in ddY mouse cerebrum assessed per gram of tissue at 7.4 MBq, iv after 30 mins by gamma counting; format: ADME, organism-based; conditions: in vivo, 0.5 h; procedure, shortened: as §3
Cerebellum [19] = test: Biodistribution in ddY mouse cerebellum assessed per gram of tissue at 7.4 MBq, iv after 30 mins by gamma counting; format: ADME, organism-based; conditions: in vivo, 0.5 h; procedure, shortened: as §3
[20] = Ratio of drug level in cerebrum to blood of ddY mouse at 7.4 MBq, iv after 1 min; format: ADME, organism-based; procedure, shortened: as §3
[21] = Ratio of drug level in cerebellum to blood of ddY mouse at 7.4 MBq, iv after 1 min; format: ADME, organism-based; procedure, shortened: as §3
[22] = Ratio of drug level in cerebrum to blood of ddY mouse at 7.4 MBq, iv after 30 mins; format: ADME, organism-based; procedure, shortened: as §3
[23] = Ratio of drug level in cerebellum to blood of ddY mouse at 7.4 MBq, iv after 30 mins; format: ADME, organism-based; procedure, shortened: as §3
Glutamate NMDA receptor [24] = test: Binding affinity to glycine binding site of NMDA receptor in rat brain; format: tissue-based

Ki (Glutamate NMDA receptor [1]): 119 nM
Compound: COc1cccc(-c2c(O)c3c(N)cc(Cl)cc3[nH]c2=O)c1

Ki (Glutamate NMDA receptor [1]): 715 nM
Compound: CNc1cc(Cl)cc2[nH]c(=O)c(-c3cccc(OC)c3)c(O)c12

Ki (Glutamate NMDA receptor [24]): 10.3 nM
Compound: COc1cccc(-c2c(O)c3c(I)cc(Cl)cc3[nH]c2=O)c1

Ki (Glutamate NMDA receptor [24]): 7.2 nM
fraction unbound at 0.5 h [13]: 0.06
Compound: CCc1cc(Cl)cc2[nH]c(=O)c(-c3cccc(OC)c3)c(O)c12

More lines, now with the values behind:

Compound: CCc1cc(Cl)cc2[nH]c(=O)c(-c3cccc(NC)c3)c(O)c12
Ki (Glutamate NMDA receptor [1]): 11.8 nM
Activity [2]: 89%
Activity [3]: Active
Activity [4]: Active
Activity [5]: Active
Activity [6]: 75%
Activity [7]: 59%
Activity [8]: 59%
Activity [9]: 64%
Activity [10]: 64%
Activity [11]: 64%

Compound: COc1ccc(Cc2cccc(-c3c(O)c4ccc(Cl)cc4[nH]c3=O)c2)cc1
Ki (Glutamate NMDA receptor [1]): 5.12 nM
logD at 0.25 h [12]: 3.47
fraction unbound at 0.5 h [13]: 0.06

Compound: [11CH3]Nc1ccc(Cc2cccc(-c3c(O)c4ccc(Cl)cc4[nH]c3=O)c2)cc1
Drug uptake (Blood [14]): 13.08 %ID
Drug uptake [15]: 0.4 %ID
Drug uptake (Cerebellum [16]): 0.48 %ID
Drug uptake (Blood [17]): 3.93 %ID/g
Drug uptake [18]: 0.17 %ID/g
Drug uptake (Cerebellum [19]): 0.23 %ID/g
Kp at 1 min [20]: 0.031
Kp at 1 min [21]: 0.037
Kp at 0.5 h [22]: 0.043
Kp at 0.5 h [23]: 0.058

Compound: COc1ccc(Nc2cccc(-c3c(O)c4ccc(Cl)cc4[nH]c3=O)c2)cc1
Ki (Glutamate NMDA receptor [1]): 23.6 nM
